Experimental data from paper PMC4195389 (Journal of the American Chemical Society, 2014).

Experiments:
[1] = tested on: HCT116N cells (MMR-proficient) and HCT116O cells (MMR-deficient); type: cell-based
[2] = tested on: HCT116N and HCT116O cells; assay: MTT cytotoxicity assay; type: cell-based; settings: 72 h
Outline: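 HCT116N and HCT116O cells are seeded at 50,000 cells/well in 96-well format and exposed to test compound for 72 h. MTT labelling follows for 4 h at 37 °C under 5% CO2, and formazan is dissolved in acidified SDS. The read-out is A570 minus A690 background. Percent viability is formazan of treated over untreated cells. Differential cytotoxicity is the difference in percent viability between the two lines.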

[3] = Metalloinsertor pH titrations; type: physicochemical; settings: chrysi immine proton; ambient temperature, 0.1 M NaCl; racemic mixtures
Outline: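 Test compound at 25 μM in 0.1 M NaCl is titrated from about pH 4.5 to 10.5 and back with 6 mM NaOH or 10 mM HCl, with pH followed by electrode. A UV-vis spectrum is recorded after each addition. Absorbance at one strongly changing wavelength is plotted against pH, and pKa is taken from the inflection of the sigmoid. Values from three separate experiments are pooled and averaged.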

[4] = tested on: 36-mer DNA duplex containing a CC mismatch; type: binding
[5] = tested on: matched sites in the DNA duplex; assay: Binding competition gels with [Rh; settings: competition with 4 μM [Rh(bpy)2(phi)]3+; up to 1:15 DNA:complex; data not shown
[6] = tested on: HCT116O cells (MMR-deficient); assay: Cell death mode flow cytometry assay; type: cell-based; settings: 72 h
Outline: (§1)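 HCT116 cells, grown in RPMI 1640 with 10% FBS, glutamine, non-essential amino acids, pyruvate, penicillin/streptomycin and 400 μg/mL G418 at 37 °C under 5% CO2, are exposed to test compound (0–0.5 μM) for 72 h. They are then trypsinized, washed in cold PBS, pelleted and resuspended in PBS at 10^6 cells/mL. Staining is 30 min with propidium iodide (1 μg/mL final) plus YO-PRO-1 (50 nM final). Flow-cytometry events are gated as live, apoptotic, necrotic or dead.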

[7] = tested on: HCT116N cells (MMR-proficient); assay: Cell death mode flow cytometry assay; type: cell-based; settings: 72 h
Outline: as §1

[8] = tested on: DNA hairpin 5′-[…]-3′ with CC mismatch; assay: Covalent DNA binding assay; settings: 30 min at 37 °C; neutral phosphate buffer or 5 mM glutathione

Molecule	concentration required for optimal differential activity [1]	differential inhibition (difference in %BrdU incorporation between HCT116N and HCT116O cells) [1]	optimal concentration for differential cytotoxicity [2]	pKa [3]	other results
[Rh(chrysi)(phen)(DPE)]Cl2 [[Rh(chrysi)(phen)(DPE)]^2+]	3 µM	55 ± 2%	6000 nM	8.7 ± 0.2	
Δ-[Rh(chrysi)(phen)(DPE)]^2+					lower binding affinity for mismatched DNA as compared to Δ-[Rh(bpy)2(chrysi)]3+ [4]: ~5 fold; binding at matched sites [5]: no binding at matched sites
[Rh(chrysi)(phen)(PyOctanol)]Cl2 [[Rh(chrysi)(phen)(PyOctanol)]^2+]			480 nM		
[Rh(HDPA)2(chrysi)]^3+ [reference compound]	10 µM		25000 nM		
[Rh(chrysi)(phen)(PPO)]Cl2 [[Rh(chrysi)(phen)(PPO)]^2+]	0.3 µM	62 ± 2%	320 nM	8.3 ± 0.3	mode of cell death ([6]; 0.2 or 0.5 μM, HCT116O versus HCT116N): induces necrosis preferentially in the MMR-deficient HCT116O cell line; live cells ([6]; HCT116O, 0.2 μM): 28 ± 6%; necrotic cells ([6]; HCT116O, 0.2 μM): 13 ± 2%; cells in the apoptotic region ([6]; HCT116O, following metalloinsertor treatment): 17 ± 7%; live cells ([7]; 0.2 μM): 57 ± 7%; cells in the apoptotic region ([7]; following metalloinsertor treatment): 25 ± 7%
[Rh(chrysi)(phen)(PPE)]Cl2 [[Rh(chrysi)(phen)(PPE)]^2+]	1 µM	53 ± 7%	720 nM	8.9 ± 0.4	covalent DNA binding [8]: no covalent DNA binding
N.N.[Cl][Pt][Cl] [cisplatin, cis-diamminedichloroplatinum, reference compound]					concentration required for optimal biological activity [1]: 6 μM
Λ-[Rh(chrysi)(phen)(DPE)]^2+					binding at matched sites [5]: no binding at matched sites
